In general, MIC refers to the lowest concentration found to suppress growth. In general, IC50 refers to the point on the concentration scale where inhibition reaches its midpoint. Lower therefore signals greater potency.

The test system of test [1] is Mycolicibacterium smegmatis. In words: In vitro antimicrobial activity against Mycobacterium smegmatis ATCC 607 tested at 100-0.1 ug/mL; i=Inactive at highest concentration. The class given is functional, organism-based. The procedure, abridged:
(§1)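 Agar dilution/streak method; MIC (μg/mL) read as lowest concentration inhibiting growth. Each organism was streaked on agar plates holding serial dilutions of test agent over the range given in the line. "i" means no inhibition at the top concentration tested.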

Test [2] concerns Candida albicans. Kind of test: In vitro antimicrobial activity against Candida albicans ATCC 10231, tested at 100-0.1 ug/mL; i=Inactive at highest concentration. In kind it is functional, organism-based. The procedure, abridged: as §1
Test [3] deals with Klebsiella pneumoniae. In words: In vitro antimicrobial activity against,Klebsiella pneumoniae ATCC 10031 tested at 100-0.1 ug/mL; i=Inactive at highest concentration. In kind it is functional, organism-based. The procedure, abridged: as §1
Test [4] has as its system Staphylococcus aureus. Kind of test: In vitro antimicrobial activity against, Staphylococcus aureus ATCC 13709 tested at 100-0.1 ug/mL; i=Inactive at highest concentration. The class given is functional, organism-based. Put shortly: as §1
In test [5] the test system is Candida albicans. In words: In vitro antimicrobial activity against Candida albicans ATCC 10231, tested at 100-0.1 ug/mL. The class given is functional. The procedure, abridged: as §1
Test [6] concerns Klebsiella pneumoniae. In words: In vitro antimicrobial activity against Klebsiella pneumoniae ATCC 10031,tested at 100-0.1 ug/mL; i=Inactive at highest concentration. In kind it is functional, organism-based. The procedure, abridged:
as §1

Test [7] deals with Mycolicibacterium smegmatis. In words: In vitro antimicrobial activity against Mycobacterium smegmatis ATCC 607,tested at 100-0.1 ug/mL. In kind it is functional. The procedure, abridged:
as §1

Test [8] concerns Staphylococcus aureus. In words: In vitro antimicrobial activity against, Staphylococcus aureus ATCC 13709,tested at 100-0.1 ug/mL; i=Inactive at highest concentration. In kind it is functional, organism-based. The procedure, abridged:
as §1

The subject of test [9] is Candida albicans. In words: In vitro antimicrobial activity against Candida albicans ATCC 10231 tested at 25-0.1 ug/mL; i=Inactive at highest concentration. The class given is functional, organism-based. The procedure, abridged: as §1
The subject of test [10] is Mycolicibacterium smegmatis. Kind of test: In vitro antimicrobial activity against Mycobacterium smegmatis ATCC 607 tested at 25-0.1 ug/mL. The class given is functional. The procedure, abridged: as §1
For test [11], the system named is Staphylococcus aureus. Kind of test: In vitro antimicrobial activity against, Staphylococcus aureus ATCC 13709 tested at 25-0.1 ug/mL. The class given is functional. The procedure, abridged: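 Agar-dilution/streak assay giving the MIC in μg/mL, run against S. aureus ATCC 13709 within a seven-organism panel.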
Test [12] relates to L1210. In words: In vitro cytotoxic activity against L-1210 mouse lymphocytic leukemia cell culture (ATCC CCL-219). In kind it is functional, cell-based. Put shortly:
(§2)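 L1210 (ATCC 219) cells: 1×10^4 cells per well seeded in DMEM with 5% bovine serum and grown 48 h at 37 °C under 5% CO2. Agent was added from a 10 mg/mL stock in 95% ethanol via 2× medium and incubated a further 48 h. The nonadherent cells were dispersed by pipetting, diluted in balanced salts solution and counted by hemocytometer or Coulter counter. IC50 is the dose giving 50% of control count.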

For test [13], the system named is B16. In words: In vitro cytotoxic activity against B-16 mouse melanoma (B-16). The class given is functional, cell-based. The procedure, abridged:
(§3)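 B16 cells: 1×10^4 cells per well seeded in DMEM with 5% bovine serum and grown 48 h at 37 °C under 5% CO2. Agent was added from a 10 mg/mL stock in 95% ethanol via 2× medium and incubated a further 48 h. Cells were detached with 0.01% trypsin/0.1% EDTA in PBS for 5 min at 37 °C and counted. IC50 is the dose giving 50% of control cell count, taken from count versus concentration plots.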

Test [14] relates to Klebsiella pneumoniae. In words: In vitro antimicrobial activity against Klebsiella pneumoniae ATCC 10031 tested at 25-0.1 ug/mL; i=Inactive at highest concentration. In kind it is functional, organism-based. Put shortly:
as §1

The test system of test [15] is L1210. Kind of test: In vitro cytotoxic activity against,L-1210 mouse lymphocytic leukemia cell culture (ATCC CCL-219). The class given is functional, cell-based. Put shortly: as §2
Test [16] has as its system Klebsiella pneumoniae. In words: In vitro antimicrobial activity against Klebsiella pneumoniae ATCC 10031,tested at 100-0.1 ug/mL. In kind it is functional. The procedure, abridged: as §1
For test [17], the system named is B16. In words: In vitro cytotoxic activity against,B-16 mouse melanoma (B-16). The class given is functional, cell-based. Put shortly:
as §3

Test [18] relates to Staphylococcus aureus. Kind of test: In vitro antimicrobial activity against, Staphylococcus aureus ATCC 13709,tested at 100-0.1 ug/mL. The class given is functional. Put shortly: as §1
For test [19], the species on record is Homo sapiens. In words: In vitro cytotoxic activity against, human lymphoblastic leukemia cell culture (CCRF-CEM). The class given is functional.
The test system of test [20] is Mycolicibacterium smegmatis. In words: In vitro antimicrobial activity against Mycobacterium smegmatis ATCC 607,tested at 50-0.1 ug/mL. In kind it is functional. Put shortly: as §1
Test [21] has as its system Candida albicans. Kind of test: In vitro antimicrobial activity against Candida albicans ATCC 10231, tested at 50-0.1 ug/mL; i=Inactive at highest concentration. The class given is functional, organism-based. Put shortly:
as §1

The test system of test [22] is Klebsiella pneumoniae. Kind of test: In vitro antimicrobial activity against Klebsiella pneumoniae ATCC 10031,tested at 50-0.1 ug/mL; i=Inactive at highest concentration. The class given is functional, organism-based. The procedure, abridged:
as §1

The subject of test [23] is Staphylococcus aureus. Kind of test: In vitro antimicrobial activity against, Staphylococcus aureus ATCC 13709,tested at 50-0.1 ug/mL;. In kind it is functional. The procedure, abridged:
as §1

The test system of test [24] is Staphylococcus aureus. Kind of test: In vitro antimicrobial activity against, Staphylococcus aureus ATCC 13709,tested at 50-0.1 ug/mL. The class given is functional. Put shortly:
as §1

Test [25] has as its system Klebsiella pneumoniae. In words: In vitro antimicrobial activity against Klebsiella pneumoniae ATCC 10031,tested at 100-0.1 ug/mL; Inactive at highest concentration. In kind it is functional, organism-based. The procedure, abridged:
as §1

Test [26] has as its system Staphylococcus aureus. Kind of test: In vitro antimicrobial activity against Staphylococcus aureus ATCC 13709,tested at 100-0.1 ug/mL. The class given is functional. The procedure, abridged: as §1
Test [27] concerns Mycolicibacterium smegmatis. In words: In vitro antimicrobial activity against Mycobacterium smegmatis ATCC 607,tested at 100-0.1 ug/mL; i=Inactive at highest concentration. The class given is functional, organism-based. Put shortly: as §1
For test [28], the system named is Candida albicans. Kind of test: In vitro antimicrobial activity against Candida albicans ATCC 10231, tested at 25-0.1 ug/mL; i=Inactive at highest concentration. The class given is functional, organism-based. Put shortly: as §1
Test [29] has as its system Klebsiella pneumoniae. In words: In vitro antimicrobial activity against Klebsiella pneumoniae ATCC 10031,tested at 25-0.1 ug/mL; i=Inactive at highest concentration. The class given is functional, organism-based. Put shortly:
as §1

The subject of test [30] is Mycolicibacterium smegmatis. Kind of test: In vitro antimicrobial activity against Mycobacterium smegmatis ATCC 607,tested at 25-0.1 ug/mL. The class given is functional. The procedure, abridged:
as §1

In test [31] the test system is Staphylococcus aureus. In words: In vitro antimicrobial activity against, Staphylococcus aureus ATCC 13709,tested at 25-0.1 ug/mL. In kind it is functional. The procedure, abridged: as §1

In brackets after ≈: the same amount, converted by molar mass. Activity calls are given as the source filed them. The calls are words filed in the database; no cut-off is given here.

Consider `C=Cc1c(C)c(OC)cc2c1-c1ccc(OC)c(C)c1CC2`, for which the MIC entry in test [1], in [2], in [3] and in test [4] was “inactive” throughout.

For the compound `COc1cc2c(cc1C)-c1ccccc1CC2`, the MIC was 100 mg/L (≈ 446 µM) in test [5] and 25 mg/L (≈ 111 µM) in test [7]. Moreover, the MIC entry in [6] and in test [8] was “inactive” each time.

As for `C=Cc1c(C)c(O)cc2c1-c1ccc(O)c(C)c1CC2`, the MIC entry in [9] and in [14] was “inactive” in each case. The MIC is 12.5 mg/L (≈ 46.9 µM) in test [10] and 25 mg/L (≈ 93.9 µM) in test [11]. Besides, the IC50 in [12] was determined as 13.8 mg/L (≈ 51.8 µM); in [13], 12.5 mg/L (≈ 46.9 µM).

With `COc1cc2c(cc1C[N+](C)(C)CSc1ccccc1)-c1ccc(OC)c(C)c1CC2.[Br-]`, the MIC worked out at 3.12 mg/L in [5], 12.5 mg/L in test [16], 1.56 mg/L in [18] and 1.56 mg/L in test [7]. For the same compound, the figures for the IC50 in [15], in test [17] and in test [19] were 1.3 mg/L, 0.3 mg/L and 0.9 mg/L, respectively.

As to `COc1cc2c(cc1C[N+](C)(C)CSc1ccccc1)-c1ccccc1CC2.[Br-]`, the MIC was determined as 12.5 mg/L in test [5], 25 mg/L in [16], 1.56 mg/L in [18] and 1.56 mg/L in test [7]. The 50% inhibitory concentration (IC50) in test [15] was found to be 3.7 mg/L; in test [17], 0.5 mg/L; in test [19], 1.4 mg/L.

As to `COC(=O)c1cc2c(cc1OC)CCc1ccccc1-2`, the minimal inhibitory concentration (MIC) amounted to 25 mg/L (≈ 93.2 µM) in test [20] and 50 mg/L (≈ 186 µM) in test [23]. Also, the MIC result in test [21] and in test [22] was “inactive” each time.

Consider `CCc1cc2c(cc1OC)-c1ccccc1CC2`, for which the MIC worked out at 3.12 mg/L (≈ 13.1 µM) in [20] and 25 mg/L (≈ 105 µM) in test [24]. The MIC result in test [21] and in test [22] was “inactive” throughout.

Turning to `Cc1cc2c(cc1O)CCc1ccccc1-2`, the MIC in test [5] came to 6.25 mg/L (≈ 29.7 µM); in test [18] it was 25 mg/L (≈ 119 µM); in [7] it was 3.12 mg/L (≈ 14.8 µM). The half-inhibitory concentration (IC50) was 24.5 mg/L (≈ 117 µM) in test [15] and 27.5 mg/L (≈ 131 µM) in [17]. In addition, in test [25], the MIC result is “inactive”.

In the case of `CC[N+](CC)(CC)Cc1cc2c(cc1OC)CCc1ccccc1-2.[Br-]`, the minimum inhibitory concentration (MIC) in test [20] and in test [24] was 25 mg/L throughout. For the same compound, the MIC entry in [21] and in test [22] was “inactive” in each case.

Regarding `Cc1cc2c(cc1O)CCc1c-2ccc(O)c1C`, the MIC was found to be 50 mg/L (≈ 208 µM) in test [5], 50 mg/L (≈ 208 µM) in test [16], 12.5 mg/L (≈ 52 µM) in [18] and 6.25 mg/L (≈ 26 µM) in [7]. In addition, the half-maximal inhibitory concentration (IC50) in test [15] was determined as 10.2 mg/L (≈ 42.4 µM); in test [17], 17.5 mg/L (≈ 72.8 µM); in test [19], 9.3 mg/L (≈ 38.7 µM).

Regarding `COc1ccccc1C[N+](C)(C)CSc1ccccc1.[Br-]`, the MIC was found to be 100 mg/L in [5], 50 mg/L in test [26] and 50 mg/L in test [7]. For the same compound, the MIC result in test [6] was “inactive”.

In the case of `COc1cc2c(cc1C)-c1ccc(OC)c(C)c1CC2`, the MIC entry in test [27], in test [6], in test [8] and in [2] was “inactive” in each case.

Take `COc1cc2c(cc1C[N+](C)(C)CSc1ccccc1)CCc1ccccc1-2.[Br-]`: the MIC entry in test [28] and in [29] was “inactive” each time. Besides, the MIC in test [30] stood at 3.12 mg/L; in test [31], 6.25 mg/L.

(Values after ChEMBL document CHEMBL1122829, “Antimicrobial and cytotoxic properties of 9,10-dihydrophenanthrenes: structure-activity studies on juncusol” (J Med Chem, 1985).)
